Only some compounds are listed: those with a hit (about 5.2% of all), similar ones and a draw of the others.
WNV protease inh = WNV NS2B-NS3 proteinase inhibition | P06935 | WNV NS2B-NS3 protease, fluorogenic substrate Ex360/Em465; active compounds read low | z-score (test concentration not listed) | hit rate 0.18% among 65,000 | AID 577; in the data active = z-score below about -3
AP complement = orthogonal test for alternative complement pathway inhibitors; AID 1235; inhibition, % at 5 µM; Human serum alternative complement pathway, LPS-coated ELISA, C3 deposition; tested in compound mixtures; hit rate 0.08% among 62,000;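 active = inhibition above 30% in each of the two pooled mixtures holding the compound, so the lower value exceeds 30%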;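 also: 0% = serum in Mg-EGTA without compound and 100% = EDTA serum blank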
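Test system: human serum alternative complement pathway, C3 deposition on LPS-coated wells; also added: Plate-bound LPS; doses: 5 µM per compound in ten-compound mixtures; schedule: 1 h at 37 °C; detection: Anti-C3 ELISA, OD 450 nm; evaluation: percent inhibition of C3 deposition onto LPS; repeats: two pool placements per compound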
Ecoli tolC = E. coli tolC mutant growth inhibition; E. coli BW25113 tolC mutant growth, OD615; growth inhibition, % at 10 µM (by protocol); hit rate 2.2% among 65,000;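 active = growth inhibition at or above a cutoff equal to the mean over every tested compound plus 3 SD, cut at about 60% in these data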;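 also: growth measured after 20 h incubation at 37 °C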
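signal = optical density read at 615 nm | test system = E. coli ΔtolC::kan strain BW25113 | timing = 20 h compound exposure of bacteria at 37 °C | buffer or medium = LB medium plus 50 µg/mL kanamycin | compound dosing = 10 µM final, single dose | evaluation = % inhibition of E. coli growth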
M1 ag = activates the M1 muscarinic receptor. CHO-M1 cells, Fluo-4 calcium fluorescence, agonist mode; active compounds read high. hit rate 3% among 64,000. AID 626. B-score at 10 µM;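 active = fluorescence rise, raw or as B-score row- and column-corrected plate score, outside the 99.7% band of its plate's samples, either direction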
M1 antagonist = M1 muscarinic receptor (rat) antagonism | P08482 | CHO-M1 cells, Fluo-4 calcium, ACh EC80 antagonist mode; active compounds read low | B-score at 10 µM | hit rate 3.4% among 64,000;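 active = calcium fluorescence response, raw or row-and-column corrected B-score, differing from the plate sample mean either way at a set confidence level, mostly lower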
Target sequence (P08482 whole entry, looked up): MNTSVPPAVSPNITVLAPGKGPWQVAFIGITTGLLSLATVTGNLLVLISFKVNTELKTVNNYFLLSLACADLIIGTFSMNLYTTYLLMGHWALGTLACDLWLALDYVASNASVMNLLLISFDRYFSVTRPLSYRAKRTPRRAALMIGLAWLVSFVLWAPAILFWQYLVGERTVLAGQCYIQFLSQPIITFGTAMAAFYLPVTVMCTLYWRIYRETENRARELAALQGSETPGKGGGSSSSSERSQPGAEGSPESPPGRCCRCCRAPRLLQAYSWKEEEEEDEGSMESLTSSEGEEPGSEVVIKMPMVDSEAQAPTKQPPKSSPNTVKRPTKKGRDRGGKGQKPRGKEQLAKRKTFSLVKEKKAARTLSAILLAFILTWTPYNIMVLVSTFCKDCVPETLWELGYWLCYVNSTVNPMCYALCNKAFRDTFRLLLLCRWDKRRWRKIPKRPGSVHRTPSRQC
Ecoli WT expand = E. coli BW25113 growth inhibition, expanded screen; AID 710; hit rate 0.15% among 98,000; growth inhibition, % at 100 µM; OD600 absorbance;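 active = growth inhibition above about 50% at one test dose, limit read from the data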;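 also: growth measured after 20 h incubation at 37 °C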
* marks the source's active call; other numbers are inactive results.

`CC(C)(C)N1C(=O)Cc2c1nc(N)c1c(N)nc(N3CCCCC3CO)c(C#N)c21` (stereo not given) gave WNV protease inh 0.74, AP complement 6.3, Ecoli tolC 80.1*, M1 ag 4.75, M1 antagonist -0.471 and Ecoli WT expand 8.0.
For CCOc1ccc(/C(O)=C2/C(=O)C(=O)N(CCCn3ccnc3)C2c2cccs2)cc1Cl (stereo not given) the results were WNV protease inh 0.95, AP complement 21.0, Ecoli tolC -6.5, M1 ag -0.0512, M1 antagonist 1.68 and Ecoli WT expand 6.0.
COc1cc(C2/C(=C(/O)c3ccc(F)cc3)C(=O)C(=O)N2CCCC(=O)O)ccc1O (stereo not given) was read as WNV protease inh -0.19, AP complement -7.6, Ecoli tolC 0.0, M1 ag -0.326, M1 antagonist -0.201 and Ecoli WT expand -8.0.
Screening Cc1cc(-c2ccccc2)nc(N(C)NC(=O)c2ccc(Cl)cc2)c1S(C)(=O)=O returned Ecoli WT expand -15.0.
`COc1cccc(-c2noc(-c3cccs3)n2)c1` gave WNV protease inh 0.48, AP complement 11.1, Ecoli tolC 94.4*, M1 ag -0.43, M1 antagonist -0.137 and Ecoli WT expand -8.0.
For Cc1ccc(C2=[N+]([O-])C3(CCCCC/C3=N\NC(N)=S)N(O)C2(C)C)o1 (stereo not given) the results were Ecoli WT expand -3.0.
Screening COc1ccc(Cn2nnnc2C(c2ccccc2Cl)N2CCN(C3CCCC3)CC2)cc1 (stereo not given) returned WNV protease inh -1.01, AP complement 1.3, Ecoli tolC -1.5, M1 ag -1.37, M1 antagonist -1.97 and Ecoli WT expand 1.0.
Cc1ccc(N(CC(=O)N2CC(=O)Nc3ccccc32)S(=O)(=O)c2ccc3c(c2)OCCO3)cc1 was read as AP complement 6.8, Ecoli tolC 16.5, M1 ag 0.463, M1 antagonist -0.734 and Ecoli WT expand 2.0.
CN(C1CCCCC1)S(=O)(=O)c1ccc(NC(=O)c2ccc(Br)o2)cc1 was read as WNV protease inh -1.26, AP complement 6.2, Ecoli tolC 69.7*, M1 ag -0.0166, M1 antagonist 0.00402 and Ecoli WT expand -7.0.
For CNC(=O)c1ccc(-c2sc3nc(N4CCOCC4)c4c(c3c2N)CC(C)(C)OC4)o1 the results were Ecoli WT expand -7.0.
Screening CCCCOc1ccc(S(=O)(=O)Nc2cc(OC)ccc2OC)cc1 returned WNV protease inh -0.67, AP complement 9.9, Ecoli tolC 70.2*, M1 ag -0.47, M1 antagonist -0.665 and Ecoli WT expand -9.0.
CCOc1ccc2nc(NC(=O)C3CCCN(S(=O)(=O)c4cccs4)C3)sc2c1 (stereo not given) was read as WNV protease inh -0.19, AP complement 16.5, Ecoli tolC 63.0* and Ecoli WT expand -9.0.
For CCc1ccc(CCC(=O)Nc2nnc(CC)s2)o1 the results were WNV protease inh -1.68, AP complement 1.9, Ecoli tolC -4.1, M1 ag 0.967, M1 antagonist 0.219 and Ecoli WT expand 1.0.
Screening CCc1ccccc1N(CC)C(=O)CCc1nc(-c2ccc(C)cc2)no1 returned WNV protease inh 1.71, AP complement -9.0, Ecoli tolC 95.1*, M1 ag -0.26, M1 antagonist 0.0785 and Ecoli WT expand 3.0.
`CC(C)C(c1nnnn1C1CCCC1)N1c2ccccc2CC1C` (stereo not given) gave WNV protease inh -1.01, AP complement 19.5, Ecoli tolC 73.9*, M1 ag 1.03, M1 antagonist 0.0895 and Ecoli WT expand 5.0.
Screening O=S(=O)(Nc1nc2ccccc2nc1NCc1ccco1)c1ccccc1 returned WNV protease inh -0.36, AP complement 9.4, Ecoli tolC 71.1*, M1 ag -1.33, M1 antagonist -0.0536 and Ecoli WT expand 1.0.
For S=C(c1ccc(-c2ccccc2Cl)o1)N1CCOCC1 the results were WNV protease inh 0.51, AP complement 3.1, Ecoli tolC 36.8, M1 ag 0.801, M1 antagonist 1.08* and Ecoli WT expand 5.0.
Screening Cc1ccc(O)c(-c2cc(-c3ccccc3F)[nH]n2)c1 returned Ecoli WT expand 5.0.
Screening CCn1c(COc2ccccc2C)nnc1SCC(=O)O returned WNV protease inh 0.36, AP complement 6.6, Ecoli tolC -5.4, M1 ag -0.191, M1 antagonist 0.161 and Ecoli WT expand -4.0.
`CN1C(=O)N2CN(C3CCCCC3)CN3C(=O)N(C)C1C23` (stereo not given) gave WNV protease inh 2.48, AP complement 30.0, Ecoli tolC -14.9, M1 ag -0.692, M1 antagonist 1.15 and Ecoli WT expand 0.0.
`Cc1ccc(CC2C(=O)N(CC(=O)O)C(=O)C2C)cc1` (stereo not given) gave Ecoli WT expand -1.0.
Screening Cc1nnc(SC(=O)N2c3ccccc3Sc3ccccc32)s1 returned WNV protease inh -1.01, AP complement 16.2, Ecoli tolC 68.7*, M1 ag -0.784, M1 antagonist -1.62 and Ecoli WT expand -10.0.
For CCn1c(C(=O)N2CCC(Cc3ccccc3)CC2)cc2sccc21 the results were WNV protease inh -0.51, AP complement 8.9, Ecoli tolC 79.5*, M1 ag -0.166, M1 antagonist -0.00826 and Ecoli WT expand 1.0.
CCOC(=O)c1c(C)[nH]c(C)c1C(=O)Cn1nnc(-c2ccccc2C)n1 was read as WNV protease inh -2.74, AP complement 3.7, Ecoli tolC 63.4*, M1 ag -0.0379, M1 antagonist -1.72 and Ecoli WT expand -18.0.
O=C1NC(c2ccccc2)C(C(=O)c2cccs2)C(O)(C(F)(F)F)N1 (stereo not given) was read as WNV protease inh 0.98, AP complement 8.0, Ecoli tolC -9.2, M1 ag 0.173, M1 antagonist 0.911 and Ecoli WT expand -1.0.
`N#Cc1nc(COc2ccc(F)cc2)oc1N1CCN(Cc2ccccc2)CC1` gave WNV protease inh -0.24, AP complement -14.9, Ecoli tolC 65.1*, M1 ag 0.0187, M1 antagonist 0.114 and Ecoli WT expand -13.0.
Screening CCc1nc2ccccc2c(=O)n1NC(=O)c1c(O)c2cccc3c2n(c1=O)CCC3 returned WNV protease inh 1.02, AP complement -13.1, Ecoli tolC 64.5*, M1 ag 0.227, M1 antagonist 1.12 and Ecoli WT expand 0.0.
For N#Cc1nc(COc2ccccc2F)oc1NCCc1ccccc1 the results were WNV protease inh -0.26, AP complement -9.5, Ecoli tolC 100.0*, M1 ag -0.0796, M1 antagonist -1.63 and Ecoli WT expand 7.0.
For O=C(NC1=NCCS1)C12CC3CC(C1)CC(C(=O)NC1=NCCS1)(C3)C2 the results were WNV protease inh -0.16, AP complement -3.0, Ecoli tolC -9.8, M1 ag 0.734, M1 antagonist -0.697 and Ecoli WT expand 3.0.
Screening CSC1=Nc2sc3c(c2C2=NCCN12)CCCC3 returned WNV protease inh -0.31, AP complement 16.5, Ecoli tolC 1.9, M1 ag 0.126 and M1 antagonist -11.2*.
Screening COC(=O)c1cc(NC(=O)CC2SC(=Nc3ccccc3)N(CCc3c[nH]c4ccccc34)C2=O)cc(C(=O)OC)c1 (stereo not given) returned Ecoli WT expand -4.0.

Screening results as filed in PubChem.
